24 molecules from ChEMBL document CHEMBL1157808, “Synthesis and biological evaluation of phenolic 4,5-dihydroisoxazoles and 3-hydroxy ketones as estrogen receptor alpha and beta agonists” (Bioorg Med Chem, 2010) can be followed below.

Active and inactive are the calls of the source. The rule behind the calls is not given here.

One test deals with Estrogen receptor beta (Homo sapiens) (UniProt Q92731). As to the kind of experiment: Agonist activity at ERbeta expressed in HEK293 cells at 10 uM after 24 hrs by luciferase reporter gene assay relative to 3,17-beta-estradiol. The class given is functional, cell-based. A digest of the protocol: (§1)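 HEK293 cells (no endogenous ER) in phenol-free DMEM with 5% delipidated FBS were transfected for 4 h with 5 ng ERα or ERβ expression vector, 75 ng pERE2TATA-LUC reporter and 20 ng pCMVβ. Cells then received 10 μM compound, 10 nM E2 or vehicle (0.1% v/v) for 24 h. Luciferase was normalized to β-galactosidase and expressed as 100% × (test − vehicle)/(E2 − vehicle). Values are means of at least three independent transfections.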
Chain of Estrogen receptor beta (Homo sapiens) (Q92731 whole entry): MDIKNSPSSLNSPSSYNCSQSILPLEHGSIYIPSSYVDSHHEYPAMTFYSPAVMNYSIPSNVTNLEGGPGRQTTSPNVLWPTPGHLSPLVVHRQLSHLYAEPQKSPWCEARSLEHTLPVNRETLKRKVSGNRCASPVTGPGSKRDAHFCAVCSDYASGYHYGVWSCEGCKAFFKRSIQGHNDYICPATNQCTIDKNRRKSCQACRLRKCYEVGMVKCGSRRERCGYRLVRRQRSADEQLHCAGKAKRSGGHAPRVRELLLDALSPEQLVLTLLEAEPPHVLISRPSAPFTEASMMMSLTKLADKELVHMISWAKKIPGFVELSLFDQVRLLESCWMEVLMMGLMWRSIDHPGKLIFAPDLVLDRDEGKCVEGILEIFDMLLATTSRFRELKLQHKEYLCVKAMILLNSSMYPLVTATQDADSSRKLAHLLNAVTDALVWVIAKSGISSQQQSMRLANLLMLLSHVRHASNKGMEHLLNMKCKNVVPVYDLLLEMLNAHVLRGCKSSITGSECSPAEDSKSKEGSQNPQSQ
Regarding `CC(O)(CC(=O)CCCc1ccc(O)cc1)c1ccccc1` (racemic), the Activity was 103%.
On the same count and under the same terms, with `CC(O)(CC(=O)CCCc1ccccc1)c1ccccc1` (racemic) the figure was 15.1%; with `CC1(c2ccccc2)CC(CCCc2ccccc2)=NO1` (racemic), 15.5%.
The same measure, in the same setting: the value for `O=C(CCCc1ccc(O)cc1)CC(O)Cc1ccccc1` (racemic) was 82.3%; that for `O=C(CCc1ccc(O)cc1)CC(O)CCc1ccccc1` (racemic) was 10.1%; that for `O=C(CCc1ccc(O)cc1)CC(O)Cc1ccccc1` (racemic) was 107%.
On the same count and under the same terms, with `O=C(CCc1cccc(O)c1)CC(O)CCc1ccccc1` (racemic) the figure was 48.1%; with `O=C(CCCc1ccccc1)CC(O)c1ccccc1` (single isomer, unassigned), 28.2%.
In the case of `Oc1ccc(CCC2=NOC(Cc3ccccc3)C2)cc1` (single isomer, unassigned; 3b), the Activity is 41.5%.
The same measure, in the same setting: with `Oc1ccc(CCCC2=NOC(c3ccccc3)C2)cc1` (single isomer, unassigned; 45a) the figure was 44.7%.
The same measure, in the same setting: the value for `Oc1ccc(CCCC2=NOC(c3ccccc3)C2)cc1` (single isomer, unassigned; 45b) was 77.1%; that for `CC1(c2ccccc2)CC(CCCc2ccc(O)cc2)=NO1` (single isomer, unassigned; 46a) was -0.9%.
`CC1(c2ccccc2)CC(CCCc2ccc(O)cc2)=NO1` (single isomer, unassigned; 46b): the Activity amounted to 10.6%.
Still for that read-out and setting: with `O=C(CCCc1ccc(O)cc1)CC(O)c1ccccc1` (single isomer, unassigned; 50a) the figure was 170%; with `O=C(CCCc1ccc(O)cc1)CC(O)c1ccccc1` (single isomer, unassigned; 50b), 155%.
Same read-out and setting: with `Oc1ccc(CCCC2=NOC(Cc3ccccc3)C2)cc1` (stereo in doubt; 24a) the figure was 78.2%; with `Oc1ccc(CCCC2=NOC(Cc3ccc(O)cc3)C2)cc1` (stereo in doubt; 26a), -0.9%; with `O=C(CCCc1ccc(O)cc1)CC(O)Cc1ccc(O)cc1` (stereo in doubt; 32b), -1.6%.
Consider `c1ccc(CCCC2=NOC(c3ccccc3)C2)cc1` (stereo in doubt; 43b), for which the Activity is 17.2%.
On the same count and under the same terms, with `Oc1ccc(CCCC2=NOC(c3cccc(O)c3)C2)cc1` (stereo in doubt; 47b) the figure was 7.2%; with `O=C(CCCc1ccc(O)cc1)CC(O)Cc1ccc(O)cc1` (stereo in doubt; form 1), 108%; with `O=C(CCCc1ccc(O)cc1)CC(O)Cc1ccc(O)cc1` (stereo in doubt; form 2), 1.8%.

For another test, the species on record is Homo sapiens. Put plainly: Selectivity ratio of relative binding affinity for human ERalpha to relative binding affinity for human ERbeta. The method, boiled down:
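COS-1 cells in DMEM with 10% delipidated FBS were transfected for 24 h with human ERα or ERβ vector (pSG5-hERα/β). Cells were washed, lysed in 0.5 M NaOH at 56 °C for 15 min and counted by scintillation, with nonspecific binding subtracted.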
Consider `CC(O)(CC(=O)CCCc1ccc(O)cc1)c1ccccc1` (racemic), for which the Ratio was determined as 8.
As to `CC(O)(CC(=O)CCCc1ccccc1)c1ccccc1` (racemic), the Ratio was 2.
On the same count and under the same terms, with `CC1(c2ccccc2)CC(CCCc2ccccc2)=NO1` (racemic) the figure was 1.5.
Take `O=C(CCCc1ccc(O)cc1)CC(O)Cc1ccccc1` (racemic): the Ratio amounted to 11.
Same read-out and setting: with `O=C(CCc1ccc(O)cc1)CC(O)CCc1ccccc1` (racemic) the figure was 0.3.
On the same count and under the same terms, with `O=C(CCc1ccc(O)cc1)CC(O)Cc1ccccc1` (racemic) the figure was 0.2; with `O=C(CCc1cccc(O)c1)CC(O)CCc1ccccc1` (racemic), 106.
On the same count and under the same terms, with `O=C(CCCc1ccccc1)CC(O)c1ccccc1` (single isomer, unassigned) the figure was 5; with `Oc1ccc(CCC2=NOC(Cc3ccccc3)C2)cc1` (single isomer, unassigned; 3a), 6.
For the molecule `Oc1ccc(CCC2=NOC(Cc3ccccc3)C2)cc1` (single isomer, unassigned; 3b), the Ratio stood at 0.5.
Same read-out and setting: with `Oc1ccc(CCCC2=NOC(c3ccccc3)C2)cc1` (single isomer, unassigned; 45a) the figure was 157; with `Oc1ccc(CCCC2=NOC(c3ccccc3)C2)cc1` (single isomer, unassigned; 45b), 41.
Same read-out and setting: with `CC1(c2ccccc2)CC(CCCc2ccc(O)cc2)=NO1` (single isomer, unassigned; 46a) the figure was 13; with `CC1(c2ccccc2)CC(CCCc2ccc(O)cc2)=NO1` (single isomer, unassigned; 46b), 1; with `O=C(CCCc1ccc(O)cc1)CC(O)c1ccccc1` (single isomer, unassigned; 50a), 4.
On the same count and under the same terms, with `O=C(CCCc1ccc(O)cc1)CC(O)c1ccccc1` (single isomer, unassigned; 50b) the figure was 5; with `c1ccc(CCCC2=NOC(c3ccccc3)C2)cc1` (stereo in doubt; 43b), 1.
Take `O=C(CCCc1ccccc1)CC(O)c1ccccc1` (stereo in doubt; 48a): the Ratio was determined as 0.7.

For the next test, the target named is T1, Estrogen receptor (Homo sapiens) (UniProt P03372).
T1 sequence (whole entry): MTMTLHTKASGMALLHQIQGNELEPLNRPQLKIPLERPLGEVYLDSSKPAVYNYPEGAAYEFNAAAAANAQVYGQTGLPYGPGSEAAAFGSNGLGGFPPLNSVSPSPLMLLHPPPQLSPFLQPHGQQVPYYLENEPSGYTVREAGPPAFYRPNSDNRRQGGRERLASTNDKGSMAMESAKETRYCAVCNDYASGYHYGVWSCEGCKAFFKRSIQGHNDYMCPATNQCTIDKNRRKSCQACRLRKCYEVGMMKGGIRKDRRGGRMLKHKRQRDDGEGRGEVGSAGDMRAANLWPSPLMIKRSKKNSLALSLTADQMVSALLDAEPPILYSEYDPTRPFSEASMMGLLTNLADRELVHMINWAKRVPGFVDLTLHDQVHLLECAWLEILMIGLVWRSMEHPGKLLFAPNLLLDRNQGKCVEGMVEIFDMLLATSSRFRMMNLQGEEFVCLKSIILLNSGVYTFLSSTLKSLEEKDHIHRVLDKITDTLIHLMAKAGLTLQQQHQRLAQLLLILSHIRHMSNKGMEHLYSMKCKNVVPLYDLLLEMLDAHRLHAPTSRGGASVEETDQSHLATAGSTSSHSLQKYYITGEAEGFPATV
As to the kind of experiment: Induction of ERalpha-mediated pS2 gene expression in human MCF7 cells at 10 nM after 6 hrs by real-time quantitative PCR analysis relative to control. The class given is cell-based. A digest of the protocol:
(§2)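 MCF-7 cells were grown overnight in phenol red-free DMEM with 5% charcoal-stripped FBS. They were then exposed to ligand at 10 nM final or to solvent for 6 h or 24 h. Total RNA was extracted and reverse-transcribed. pS2 mRNA was measured by TaqMan real-time qPCR with RPLPO as reference and reported as fold change relative to control.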
The molecule `Oc1ccc(CCCC2=NOC(c3ccccc3)C2)cc1` (single isomer, unassigned; 45a) registered a fold change (FC) of 1.8.

The target of the next test is T1, Estrogen receptor (Homo sapiens). As to the kind of experiment: Antagonist activity at ERalpha in human MCF7 cells assessed as decrease in 3,17-beta-estradiol-induced pS2 gene expression at 1 uM after 24 hrs by real-time quantitative PCR analysis. The class given is functional, cell-based. The method, boiled down:
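Competition format: MCF-7 cells were first grown overnight in phenol red-free DMEM with 5% charcoal-stripped FBS. They were then co-treated for 24 h with 10 nM E2 plus 1 μM compound. Total RNA was extracted and pS2 mRNA was quantified by TaqMan real-time qPCR, normalized to RPLPO.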
Regarding `Oc1ccc(CCCC2=NOC(c3ccccc3)C2)cc1` (single isomer, unassigned; 45a), the inhibition (usually the relative decrease from the control value, in per cent) turned out to be 32%.
Same read-out and setting: the value for `Oc1ccc(CCCC2=NOC(c3ccccc3)C2)cc1` (single isomer, unassigned; 45b) was 27%; that for `O=C(CCCc1ccc(O)cc1)CC(O)c1ccccc1` (single isomer, unassigned; 50a) was 23%.
Same read-out and setting: the value for `O=C(CCCc1ccc(O)cc1)CC(O)c1ccccc1` (single isomer, unassigned; 50b) was 29%.

The target is the same in the next test. Put plainly: Ratio of compound to 3,17-beta-estradiol binding affinity at ERalpha expressed in COS-1 cells.
`O=C(CCCc1ccc(O)cc1)CC(O)c1ccccc1` (single isomer, unassigned; 50a): the Ratio came to 2.

The target is the same in another test. Put plainly: Agonist activity at ERalpha expressed in HEK293 cells at 10 uM after 24 hrs by luciferase reporter gene assay relative to 3,17-beta-estradiol. It is filed as functional, cell-based. A digest of the protocol:
as §1
On the technique in general: Reporter assays use an easily measured gene product as a stand-in for the process of interest.
Take `CC(O)(CC(=O)CCCc1ccc(O)cc1)c1ccccc1` (racemic): the Activity worked out at 90.9%.
Same read-out and setting: with `CC(O)(CC(=O)CCCc1ccccc1)c1ccccc1` (racemic) the figure was 83.3%; with `CC1(c2ccccc2)CC(CCCc2ccccc2)=NO1` (racemic), 69.5%; with `O=C(CCCc1ccc(O)cc1)CC(O)Cc1ccccc1` (racemic), 105%.
On the same count and under the same terms, with `O=C(CCc1ccc(O)cc1)CC(O)CCc1ccccc1` (racemic) the figure was 46.8%; with `O=C(CCc1ccc(O)cc1)CC(O)Cc1ccccc1` (racemic), 55%.
Same read-out and setting: with `O=C(CCc1cccc(O)c1)CC(O)CCc1ccccc1` (racemic) the figure was 87.3%; with `O=C(CCCc1ccccc1)CC(O)c1ccccc1` (single isomer, unassigned), 59.3%.
Consider `Oc1ccc(CCC2=NOC(Cc3ccccc3)C2)cc1` (single isomer, unassigned; 3b), for which the Activity amounted to 24.3%.
Still for that read-out and setting: with `Oc1ccc(CCCC2=NOC(c3ccccc3)C2)cc1` (single isomer, unassigned; 45a) the figure was 104%.
The same measure, in the same setting: the value for `Oc1ccc(CCCC2=NOC(c3ccccc3)C2)cc1` (single isomer, unassigned; 45b) was 65%.
Still for that read-out and setting: with `CC1(c2ccccc2)CC(CCCc2ccc(O)cc2)=NO1` (single isomer, unassigned; 46a) the figure was 14.4%; with `CC1(c2ccccc2)CC(CCCc2ccc(O)cc2)=NO1` (single isomer, unassigned; 46b), 13.6%.
Consider `O=C(CCCc1ccc(O)cc1)CC(O)c1ccccc1` (single isomer, unassigned; 50a), for which the Activity was found to be 139%.
The same measure, in the same setting: the value for `O=C(CCCc1ccc(O)cc1)CC(O)c1ccccc1` (single isomer, unassigned; 50b) was 140%; that for `Oc1ccc(CCCC2=NOC(Cc3ccccc3)C2)cc1` (stereo in doubt; 24a) was 154%; that for `Oc1ccc(CCCC2=NOC(Cc3ccc(O)cc3)C2)cc1` (stereo in doubt; 26a) was 14.4%.
Same read-out and setting: the value for `O=C(CCCc1ccc(O)cc1)CC(O)Cc1ccc(O)cc1` (stereo in doubt; 32b) was 2.8%; that for `c1ccc(CCCC2=NOC(c3ccccc3)C2)cc1` (stereo in doubt; 43b) was 11.5%; that for `Oc1ccc(CCCC2=NOC(c3cccc(O)c3)C2)cc1` (stereo in doubt; 47b) was 27.6%.
The same measure, in the same setting: the value for `O=C(CCCc1ccc(O)cc1)CC(O)Cc1ccc(O)cc1` (stereo in doubt; form 1) was 87.4%; that for `O=C(CCCc1ccc(O)cc1)CC(O)Cc1ccc(O)cc1` (stereo in doubt; form 2) was 15.4%.

Another test has the same target. Put plainly: Induction of ERalpha-mediated pS2 gene expression in human MCF7 cells at 10 nM after 24 hrs by real-time quantitative PCR analysis. It is filed as cell-based. The method, boiled down: as §2
For the molecule `Oc1ccc(CCCC2=NOC(c3ccccc3)C2)cc1` (single isomer, unassigned; 45a), the result was inactive.
In the case of `Oc1ccc(CCCC2=NOC(c3ccccc3)C2)cc1` (single isomer, unassigned; 45b), the outcome was inactive.
For the molecule `O=C(CCCc1ccc(O)cc1)CC(O)c1ccccc1` (single isomer, unassigned; 50a), the outcome was inactive.
Same read-out and setting: with `O=C(CCCc1ccc(O)cc1)CC(O)c1ccccc1` (single isomer, unassigned; 50b) the entry was “Active”.

A further test shares this target. Put plainly: Induction of ERalpha-mediated pS2 gene expression in human MCF7 cells at 10 uM after 24 hrs by real-time quantitative PCR analysis. The class given is cell-based.
For `Oc1ccc(CCCC2=NOC(c3ccccc3)C2)cc1` (single isomer, unassigned; 45b), the result was inactive.
On the same count and under the same terms, with `O=C(CCCc1ccc(O)cc1)CC(O)c1ccccc1` (single isomer, unassigned; 50a) the entry was “inactive”.

Tested on in a further test: not listed separately
Put plainly: Selectivity for ERalpha over ERbeta.
In the case of `Oc1ccc(CCCC2=NOC(c3ccccc3)C2)cc1` (single isomer, unassigned; 45a), the Selectivity ratio stood at 2.
